Reference: ChEMBL document CHEMBL1121477, “Noval antitumor nitrosoureas and related compounds and their reactions with DNA” (1980)
Values joined by “and” are separate entries in the source; they are usually repeats but may differ in a detail not shown here. Equal values may be shown once.

Tests used:
[1] = Compound was evaluated for its ability to exhibit alkylating property toward DNA at 5 mM in 180 min; format: functional
Outline: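 Alkylation was measured with PM2 covalently closed circular DNA (1.2 A280 units, 90% CCC) and 5 mM agent in 200 µL at 37 °C. Aliquots were taken into 20 mM potassium phosphate pH 11.8, 0.4 mM EDTA and 0.5 µg/mL ethidium, heated at 96 °C for 4 min, then rapidly cooled. Fluorescence loss relative to control gives the extent of alkylation.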

L1210 [2] = assay: Antitumor activity against lymphoid leukemia L1210 cell implanted in mice was measured by number of survivors on day 5 at a dosage of 100 mg/kg (6/6); format: functional, Mus musculus
Outline: (§1)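 L1210 leukemia cells (10^5) implanted intraperitoneally in mice on day 0. Compounds were suspended in saline plus Tween 80 and injected intraperitoneally within 5 min of preparation, following Cancer Chemotherapy National Service Center specifications; dose is given per day. Read-outs were weight change from day 0 to 5 (treated vs control), survivors on day 5, mean survival time treated/control, and %T/C.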

L1210 [3] = assay: Antitumor activity against lymphoid leukemia L1210 cell implanted in mice was measured by mean survival of mice expressed as treated/control at a dosage of 100 mg/kg (15.4/9.7); format: functional, Mus musculus; outline: as §1
L1210 [4] = assay: Antitumor activity against lymphoid leukemia L1210 cell implanted in mice was measured by %T/C at a dosage of 100 mg/kg; format: functional, Mus musculus; outline: as §1
L1210 [5] = assay: Antitumor activity against lymphoid leukemia L1210 cell implanted in mice was measured by wt.change of treated mice minus wt. change of control mice at 100 mg/kg from day 0-5 (-2.2/1.4); format: functional, Mus musculus; outline: as §1
[6] = Percent ability of compound to produce DNA interstrand cross-links was determined by the ethidium fluorescence assay at 6 hr and compared with antileukemic property; format: functional; set-up: concentration or dose not given beside the values
Outline: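 λ-DNA (1.0 A260 unit) was incubated with 5 mM compound in 50 mM potassium phosphate pH 7.2 at 37 °C. Aliquots went into 20 mM potassium phosphate pH 11.8, 0.4 mM EDTA and 0.5 µg/mL ethidium, were heated at 96 °C for 3 min and rapidly cooled. Fluorescence relative to control ×100 gives % DNA molecules with ≥1 interstrand cross-link; accuracy about ±2%.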

L1210 [7] = assay: Antitumor activity against lymphoid leukemia L1210 cell implanted in mice was measured by %T/C at a dosage of 200 mg/kg; format: functional, Mus musculus; outline: as §1
L1210 [8] = assay: Antitumor activity against lymphoid leukemia L1210 cell implanted in mice was measured by wt.change of treated mice minus wt. change of control mice at 200 mg/kg from day 0-5 (-4.4/1.4); format: functional, Mus musculus; outline: as §1
L1210 [9] = assay: Antitumor activity against lymphoid leukemia L1210 cell implanted in mice was measured by mean survival of mice expressed as treated/control at a dosage of 200 mg/kg (14.9/9.8); format: functional, Mus musculus; outline: as §1
L1210 [10] = assay: Antitumor activity against lymphoid leukemia L1210 cell implanted in mice was measured by number of survivors on day 5 at a dosage of 200 mg/kg (6/6); format: functional, Mus musculus; outline: as §1
L1210 [11] = assay: Antitumor activity against lymphoid leukemia L1210 cell implanted in mice was measured by %T/C on a 1-9 day schedule; format: functional, Mus musculus
Mus musculus [12] = assay: Antitumor activity against lymphoid leukemia L1210 cell implanted in mice was measured by number of survivors on day 5 at a dosage of 0.9 mg/kg (6/6); format: functional
Mus musculus [13] = assay: Antitumor activity against lymphoid leukemia L1210 cell implanted in mice was measured by mean survival of mice expressed as treated/control at a dosage of 0.9 mg/kg (15.6/11.1); format: functional
Mus musculus [14] = assay: Antitumor activity against lymphoid leukemia L1210 cell implanted in mice was measured by %T/C at a dosage of 0.9 mg/kg; format: functional
Mus musculus [15] = assay: Antitumor activity against lymphoid leukemia L1210 cell implanted in mice was measured by wt.change of treated mice minus wt. change of control mice at 0.9 mg/kg from day 0-5 (-1.4/0.4); format: functional
L1210 [16] = assay: Antitumor activity against lymphoid leukemia L1210 cell implanted in mice was measured by %T/C at a dosage of 1.3 mg/kg; format: functional, Mus musculus
L1210 [17] = assay: Antitumor activity against lymphoid leukemia L1210 cell implanted in mice was measured by number of survivors on day 5 at a dosage of 1.3 mg/kg (6/6); format: functional, Mus musculus
L1210 [18] = assay: Antitumor activity against lymphoid leukemia L1210 cell implanted in mice was measured by wt.change of treated mice minus wt. change of control mice at 1.3 mg/kg from day 0-5 (-2.9/0.3); format: functional, Mus musculus
L1210 [19] = assay: Antitumor activity against lymphoid leukemia L1210 cell implanted in mice was measured by mean survival of mice expressed as treated/control at a dosage of 1.3 mg/kg (25.3/9.6); format: functional, Mus musculus
L1210 [20] = assay: Antitumor activity against lymphoid leukemia L1210 cell implanted in mice was measured by wt.change of treated mice minus wt. change of control mice at 200 mg/kg from day 0-5 (-1.1/1.4); format: functional, Mus musculus; outline: as §1
L1210 [21] = assay: Antitumor activity against lymphoid leukemia L1210 cell implanted in mice was measured by mean survival of mice expressed as treated/control at a dosage of 200 mg/kg (16.4/16.9); format: functional, Mus musculus; outline: as §1
L1210 [22] = assay: Antitumor activity against lymphoid leukemia L1210 cell implanted in mice was measured by mean survival of mice expressed as treated/control at a dosage of 1 mg/kg (12.3/10.5); format: functional, Mus musculus
L1210 [23] = assay: Antitumor activity against lymphoid leukemia L1210 cell implanted in mice was measured by %T/C at a dosage of 1 mg/kg; format: functional, Mus musculus

In the case of CCN(N=O)C(N)=O, the Alkylation [1] is reported as 53%.

O=NN(CC[S+]([O-])CCCl)C(=O)NC1CCCCC1 (stereo not given) showed a Survivals (L1210 [2]) of 6, a Mean survival (L1210 [3]) of 15.4 time day-1 and a T/C (L1210 [4]) of 159%. It also gave a Change in weight (L1210 [5]) of -2.2 g, an Activity [6] of 0% and an Alkylation [1] of 84%.

With Cc1ccc(S(=O)(=O)OCCCl)cc1 the Alkylation [1] was 0%.

CS(=O)(=O)OCCCl gave an Alkylation [1] of 0%.

For O=NN(CCOCCCl)C(=O)NC1CCCCC1, the T/C (L1210 [7]) was 152%, the Change in weight (L1210 [8]) was -4.4 g and the Mean survival (L1210 [9]) was 14.9 time day-1. The Activity [6] was 0%, the Survivals (L1210 [10]) was 6 and the Alkylation [1] was 66%.

In the case of O=NN(CCCl)C(=O)OCCCSSCCCOC(=O)N(CCCl)N=O, the T/C (L1210 [11]) is reported as 136% and the Activity [6] is reported as 8% and 25% and 21%.

Work on CCOC(=O)N(CCCl)N=O yielded a Survivals (Mus musculus [12]) of 6, a Mean survival (Mus musculus [13]) of 15.6 time day-1 and a T/C (Mus musculus [14]) of 140%. For the same molecule, the Change in weight (Mus musculus [15]) was -1.4 g and the Activity [6] was 12% and 24% and 28%.

Molecule NC(=O)N(CCCl)N=O has a T/C (L1210 [16]) of 263%, a Survivals (L1210 [17]) of 6 and a Change in weight (L1210 [18]) of -2.9 g. It also gave an Activity [6] of 37%, a Mean survival (L1210 [19]) of 25.3 time day-1 and an Alkylation [1] of 70%.

For O=[N+]([O-])c1ccc(S(=O)(=O)OCCCl)cc1, the Alkylation [1] was 0%.

CC(=O)N(CCCl)N=O gave an Activity [6] of 44%.

Molecule O=NN(CCSCCO)C(=O)NC1CCCCC1 has a T/C (L1210 [7]) of 110%, a Change in weight (L1210 [20]) of -1.1 g and a Mean survival (L1210 [21]) of 16.4 time day-1. The Activity [6] was 0%, the Survivals (L1210 [10]) was 6 and the Alkylation [1] was 96%.

Molecule Cc1ccc(S(=O)(=O)N(CCCl)N=O)cc1 has a Mean survival (L1210 [22]) of 12.3 time day-1, a T/C (L1210 [23]) of 117% and an Activity [6] of 0%.

In the case of O=S(=O)(OCCCl)C(F)(F)F, the Alkylation [1] is reported as 40%.
